Where only a bound is given, the exact number is not on record here.

One data set deals with Trypanosoma cruzi. Briefly: Antitrypanosomal activity against Trypanosoma cruzi Tulahuen CL2 amastigotes expressing beta galactosidase infected in human MRC5 cells assessed as reduction in parasite burden using chlorophenol red beta-D-galactopyranoside as substrate and measured after 7 days by spectrophotometric analysis. The format is functional, organism-based. The conditions noted are these: Tulahuen CL2, MRC5, 168 h. The procedure, abridged:
(§1)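 T. cruzi Tulahuen CL2 β-galactosidase strain grown in MRC-5 cells (MEM, 5% heat-inactivated FCS, 37 °C, 5% CO2). MRC-5 cells (4 x 10^3/well) plus parasites (4 x 10^4/well) exposed 7 days to 4-fold dilutions from 64 µM down; final DMSO <1%. CPRG with Nonidet added, absorbance at 540 nm after 4 h. IC50 calculated against untreated-infected (100%) and non-infected (0%) controls. SI = MRC-5 CC50/IC50.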

The nature of data set [1]: Selectivity index, ratio of CC50 for cytotoxicity against human MRC5 cells to EC50 for Trypanosoma cruzi Tulahuen CL2 amastigotes expressing beta galactosidase infected in human MRC5 cells. The format is toxicity, cell-based. The conditions noted are these: read-out: Selectivity Index. In short, it runs like this: as §1

For the compound `O=C(Cc1ccc(Cl)cc1)Nc1nc2ccccc2[nH]1`, the IC50 in the data set with Trypanosoma cruzi is over 64 µM.
`CCCn1c(NC(=O)Cc2ccc(F)cc2)nc2ccccc21`: the IC50 in the data set with Trypanosoma cruzi came to 2.1 µM.
The same measure, in the same setting: the value for `CCCn1c(NC(=O)Nc2ccc(Cl)cc2)nc2ccccc21` was over 64 µM.
For the compound `Cn1nncc1C(=O)Nc1nc2ccc(C#N)cc2n1CC(F)(F)F`, the selectivity ratio in data set [1] was over 3. In addition, the IC50 with Trypanosoma cruzi was 24 µM.
For `CN(C)c1ccc(C(=O)Nc2nc3ccc(C#N)cc3n2CC(F)(F)F)cn1` the same measures were over 7 and 8.6 µM.
For `N#Cc1ccc2nc(NC(=O)c3ccnc(C(F)(F)F)c3)n(CC(F)F)c2c1` the same measures were 24 and 0.51 µM.
For `CCCn1c(NC(=O)Cc2ccc(F)cc2)nc2ccc(C(=O)O)cc21` the same measures were 1 and over 64 µM.
Consider `Cn1ncc(C(=O)Nc2nc3ccc(C#N)cc3n2CC(F)(F)F)n1`, for which the selectivity ratio in data set [1] turned out to be 1. The IC50 in the data set with Trypanosoma cruzi was 64 µM.
For `Cc1ccc(C(=O)Nc2nc3ccc(C#N)cc3n2CC(F)(F)F)cn1` the same measures were 1 and 64 µM.
On to `O=C(Cc1ccc(Cl)cc1)Nc1nc2ccccc2s1`, for which, in the data set on Trypanosoma cruzi, the IC50 was over 64 µM.
As to `CCCn1c(CCNC(=O)Cc2ccc(Cl)cc2)nc2ccccc21`, the IC50 in the data set on Trypanosoma cruzi is 33 µM.
Turning to `O=C(Nc1nc2cncnc2n1CC(F)(F)F)c1ccnc(C(F)(F)F)c1`, the selectivity ratio in data set [1] is 5. Besides, the IC50 with Trypanosoma cruzi was 1.1 µM.
Taken in the same sequence, the figures for `Cn1nc(C(F)(F)F)cc1C(=O)Nc1nc2cncnc2n1CC(F)(F)F` were 7 and 0.59 µM.
With `CCCn1c(NC(=O)Cc2cc(F)ccc2F)nc2ccccc21`, the IC50 with Trypanosoma cruzi is 2.2 µM.
On the same count and under the same terms, the value for `CCCn1c(NS(=O)(=O)c2ccc(Br)cc2)nc2ccccc21` was over 64 µM.
As for `N#Cc1ccc2nc(NC(=O)c3cnc(C(F)(F)F)nc3)n(CC(F)(F)F)c2c1`, in data set [1], the selectivity ratio amounted to 8. In addition, in the data set on Trypanosoma cruzi, the IC50 worked out at 0.24 µM.
Taken in the same sequence, the figures for `Cn1nccc1C(=O)Nc1nc2cc(S(C)(=O)=O)ccc2n1CC(F)(F)F` were 6 and 2.2 µM.
`CCCn1c(NCc2ccc(F)cc2)nc2cc(F)ccc21`: in the data set on Trypanosoma cruzi, the IC50 is 25 µM.
As to `O=C(Nc1nc2cncnc2n1CC(F)(F)F)c1ccc(C(F)(F)F)nc1`, the selectivity ratio in data set [1] is 6. Also, the IC50 in the data set on Trypanosoma cruzi stood at 0.51 µM.
For `CC(C)(C)Cn1c(NC(=O)c2ccc(C(F)(F)F)nc2)nc2ccc(C#N)cc21` the same measures were over 1 and 52 µM.
For `O=C(Nc1nc2cc(F)ccc2n1C1CCNCC1)c1cccnc1` the same measures were 3 and 9.2 µM.
Turning to `CCCn1c(NC(=O)Cc2ccc(F)cc2)nc2ccc(C(=O)N3CCCC3)cc21`, the selectivity ratio in data set [1] is over 8. Besides, the IC50 in the data set with Trypanosoma cruzi came out at 8.5 µM.
Turning to `N#Cc1ccc2nc(NC(=O)c3cc(C(F)(F)F)nn3CC(=O)O)n(CC(F)(F)F)c2c1`, in data set [1], the selectivity ratio amounted to 1. For the same compound, the IC50 in the data set with Trypanosoma cruzi worked out at 64 µM.
Taken in the same sequence, the figures for `Cn1nccc1C(=O)Nc1nc2cc(CO)ccc2n1CC(F)(F)F` were 1 and 64 µM.
In the case of `CCCn1c(NC(=O)c2ccc(F)cc2)nc2ccc(F)cc21`, in the data set with Trypanosoma cruzi, the IC50 is over 64 µM.
`O=C(Nc1nc2cncnc2n1CC(F)(F)F)c1cc(C(F)(F)F)n[nH]1`: in data set [1], the selectivity ratio came to 4. Further, in the data set with Trypanosoma cruzi, the IC50 came out at 7.5 µM.
For `N#Cc1ccc2nc(NC(=O)c3ccnn3C3CC3)n(CC(F)(F)F)c2c1` the same measures were 3 and 0.99 µM.
For `Cn1cc(C(=O)Nc2nc3ccc(C#N)cc3n2CC(F)(F)F)cn1` the same measures were 1 and 64 µM.
Taken in the same sequence, the figures for `Cc1cc(C(=O)Nc2nc3ccc(C#N)cc3n2CC(F)(F)F)[nH]n1` were 1 and 36 µM.
Turning to `CCCn1ccnc1NC(=O)Cc1ccc(F)cc1`, the IC50 in the data set on Trypanosoma cruzi came out at 35 µM.
On to `CCCn1c(NC(=O)c2ccc(C(F)(F)F)nc2)nc2cccnc21`, for which, in data set [1], the selectivity ratio came to 15. Further, in the data set with Trypanosoma cruzi, the IC50 was 3.2 µM.
